Calls of active or inactive are those of the source. No cut-off for these calls is given here.
Legend:
[1] = Cytotoxicity against human T3M4 cells by crystal violet staining; format: functional, cell-based
Method in brief: (§1)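 Cells plated at 5000–10,000 per well and left 24 h, then exposed to drug in medium for the set time at 37°C, 5% CO2. Washed with PBS, fixed 15 min in 4% paraformaldehyde and stained 5 min with 0.5% crystal violet in methanol. Lysed in 1% SDS, OD read at 570 nm with untreated cells as 100%. IC50 fitted by nonlinear sigmoidal regression over at least five concentrations, each in triplicate; three independent experiments.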

[2] = Cytotoxicity against human Colo-357 cells by crystal violet staining; format: functional, cell-based; details: COLO357; method in brief: as §1
[3] = Cytotoxicity against human Patu-T cells by crystal violet staining; format: functional, cell-based; details: PaTu 8988t; method in brief: as §1
[4] = Cytotoxicity against human Patu-S cells by crystal violet staining; format: functional, cell-based; method in brief: as §1
[5] = Cytotoxicity against human Aspc-1 cells by crystal violet staining; format: functional, cell-based; details: ASPC1; method in brief: as §1
[6] = Cytotoxicity against human PANC1 cells by crystal violet staining; format: functional, cell-based; details: PANC-1; method in brief: as §1
[7] = Cytotoxicity against human Patu-02 cells by crystal violet staining; format: functional, cell-based; method in brief: as §1
[8] = test system: DAN-G; assay: Cytotoxicity against human DAN-G cells by crystal violet staining; format: functional, cell-based; method in brief: as §1
[9] = Cytotoxicity against human 5-FU-resistant Patu-T cells by crystal violet staining; format: functional, cell-based; details: PaTu 8988t
Method in brief: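 Patu-8988T subclones were selected with rising 5-FU over 6 months, then kept drug-free at least 1 week. Cells were plated at 5000–10,000/well, left 24 h, then drug-exposed. They were fixed in 4% paraformaldehyde, stained with 0.5% crystal violet in methanol, lysed in 1% SDS, and read at OD 570 nm against untreated cells (100%). At least five concentrations were tested in triplicate, and IC50 was obtained by sigmoidal nonlinear regression.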

[10] = test system: PaTu 8988t; assay: Induction of thymidylate synthase expression in human Patu-T cells after 6 months by RT-PCR analysis relative to control; format: functional, cell-based
Method in brief: (§2)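 Patu-8988T cells were cultured 6 months with increasing 5-FU, then kept at least 1 week drug-free. Transcripts were quantified by real-time RT-PCR on 20 ng cDNA with a Tris/KCl/MgCl2 platinum Taq master mix and ROX reference. Expression is reported relative to untreated parental Patu-T cells.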

[11] = Induction of BCRP expression in human Patu-T cells after 6 months by RT-PCR analysis relative to control; format: ADME, cell-based; details: patu 8988t, 4383 h; method in brief: as §2
[12] = test system: MRP5; assay: Induction of MRP5 expression in human MRP5 vector transfected Colo-357 cells by RT-PCR analysis relative to control; format: cell-based, COLO357; details: Colo-357 cells transfected with human MRP5 vector, read-out: FC
Method in brief: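 Colo-357 cells were transfected with pcDNA3.1/hygro-MRP5 or empty vector, split after 48 h and selected in hygromycin B. MRP5 mRNA was measured by quantitative real-time RT-PCR (20 ng cDNA) relative to the vector-only clone.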

[13] = Cytotoxicity against human Colo-357 cells assessed as cell killing at 1 uM after 48 hrs using propidium iodide staining by cytofluorometric analysis; format: functional, COLO357
Method in brief: (§3)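 Colo-357 cells stably transfected with pcDNA3.1/hygro-MRP5 or empty vector were cultured with 5-FU (1–33 M) for 48 h. Cells were harvested, stained with 2 g/ml propidium iodide in PBS for 5 min at 4°C in the dark, and PI uptake was read by flow cytometry (10,000 cells, debris gated out). Values are the percentage of dead cells from three assays in triplicate.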

[14] = Cytotoxicity against human Colo-357 cells assessed as cell killing at 3 uM after 48 hrs using propidium iodide staining by cytofluorometric analysis; format: functional, COLO357; method in brief: as §3
[15] = Cytotoxicity against human Colo-357 cells assessed as cell killing at 10 uM after 48 hrs using propidium iodide staining by cytofluorometric analysis; format: functional, COLO357; method in brief: as §3
[16] = Cytotoxicity against human Colo-357 cells assessed as cell killing at 33 uM after 48 hrs using propidium iodide staining by cytofluorometric analysis; format: functional, COLO357; method in brief: as §3
[17] = Cytotoxicity against human Colo-357 cells expressing MRP5 assessed as cell killing at 1 uM after 48 hrs using propidium iodide staining by cytofluorometric analysis; format: functional, COLO357; method in brief: as §3
[18] = Cytotoxicity against human Colo-357 cells expressing MRP5 assessed as cell killing at 3 uM after 48 hrs using propidium iodide staining by cytofluorometric analysis; format: functional, COLO357; method in brief: as §3
[19] = Cytotoxicity against human Colo-357 cells expressing MRP5 assessed as cell killing at 10 uM after 48 hrs using propidium iodide staining by cytofluorometric analysis; format: functional, COLO357; method in brief: as §3
[20] = Cytotoxicity against human Colo-357 cells expressing MRP5 assessed as cell killing at 33 uM after 48 hrs using propidium iodide staining by cytofluorometric analysis; format: functional, COLO357; method in brief: as §3
[21] = test system: COLO357; assay: Cytotoxicity against human Colo-357 cells expressing MRP5 assessed as cell killing after 48 hrs using propidium iodide staining by cytofluorometric analysis; format: functional, cell-based; method in brief: as §3
[22] = target: T1, ATP-binding cassette sub-family C member 5 (Homo sapiens, UniProt O15440); assay: Activity at MRP5 in human Colo-357 cells assessed as decrease of drug accumulation after 2 hrs relative to wild type cells; format: ADME, cell-based; set-up: scale not given: the % may be the effect or the level left; details: colo357, 2 h
T1 sequence (O15440 whole entry): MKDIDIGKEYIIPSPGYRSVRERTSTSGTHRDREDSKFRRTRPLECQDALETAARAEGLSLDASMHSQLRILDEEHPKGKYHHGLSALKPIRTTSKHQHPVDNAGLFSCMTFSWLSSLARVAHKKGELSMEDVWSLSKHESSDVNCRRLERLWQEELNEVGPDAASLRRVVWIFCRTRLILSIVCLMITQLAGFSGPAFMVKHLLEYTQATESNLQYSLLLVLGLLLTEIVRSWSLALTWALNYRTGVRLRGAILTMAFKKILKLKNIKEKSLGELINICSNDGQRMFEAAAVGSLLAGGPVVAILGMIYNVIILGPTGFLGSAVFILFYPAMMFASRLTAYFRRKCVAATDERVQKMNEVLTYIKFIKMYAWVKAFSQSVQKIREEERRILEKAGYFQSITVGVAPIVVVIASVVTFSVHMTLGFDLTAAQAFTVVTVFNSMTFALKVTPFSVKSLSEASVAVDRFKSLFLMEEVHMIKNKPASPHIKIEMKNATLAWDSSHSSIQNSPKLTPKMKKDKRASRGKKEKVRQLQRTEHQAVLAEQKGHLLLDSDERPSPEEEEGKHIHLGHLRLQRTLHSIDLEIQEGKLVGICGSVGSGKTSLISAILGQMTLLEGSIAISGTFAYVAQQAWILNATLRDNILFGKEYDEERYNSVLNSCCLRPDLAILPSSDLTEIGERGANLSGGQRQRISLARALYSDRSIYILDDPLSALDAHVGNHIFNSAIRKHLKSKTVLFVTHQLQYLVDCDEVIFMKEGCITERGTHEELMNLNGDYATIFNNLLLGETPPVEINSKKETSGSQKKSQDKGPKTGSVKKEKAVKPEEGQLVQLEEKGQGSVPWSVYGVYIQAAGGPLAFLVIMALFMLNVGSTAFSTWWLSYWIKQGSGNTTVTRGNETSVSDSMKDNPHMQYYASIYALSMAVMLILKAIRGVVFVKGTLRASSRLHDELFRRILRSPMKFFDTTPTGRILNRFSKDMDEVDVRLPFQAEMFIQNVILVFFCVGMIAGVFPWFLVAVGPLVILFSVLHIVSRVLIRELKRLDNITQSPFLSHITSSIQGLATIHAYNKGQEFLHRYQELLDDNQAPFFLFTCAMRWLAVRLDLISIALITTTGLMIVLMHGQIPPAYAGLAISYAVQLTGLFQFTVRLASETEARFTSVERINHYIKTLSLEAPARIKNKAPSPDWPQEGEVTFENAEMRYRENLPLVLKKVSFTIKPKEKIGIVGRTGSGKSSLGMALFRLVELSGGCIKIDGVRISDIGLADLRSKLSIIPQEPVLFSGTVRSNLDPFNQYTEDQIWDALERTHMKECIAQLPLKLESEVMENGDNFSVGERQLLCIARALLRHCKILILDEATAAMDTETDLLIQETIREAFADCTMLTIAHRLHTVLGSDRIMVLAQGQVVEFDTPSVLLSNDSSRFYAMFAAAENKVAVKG
Method in brief: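 Stably transfected Colo-357 (pcDNA3.1/hygro-MRP5 vs empty vector, hygromycin B selected), subconfluent, seeded in triplicate, grown overnight, then incubated at 37°C with 7.6 M [14C]5-FU (0.4 Ci/ml, 52 mCi/mmol) for timed intervals. Washed with ice-cold PBS, lysed in 0.2% SDS, scintillation counted, normalised to protein.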

[23] = target: T1, ATP-binding cassette sub-family C member 5; assay: Activity at MRP5 in human Colo-357 cells assessed as increase of drug efflux after 60 mins relative to wild type cells; format: ADME, cell-based; details: colo357, 1 h
Method in brief: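 Transfected Colo-357 cells seeded in triplicate were preloaded 2 h with [14C]5-FU in energy-depletion medium (glucose-free, pyruvate-free, sodium azide). After two washes, medium was switched to ordinary drug-free growth medium, and medium radioactivity was sampled at time points over 60 min. Results are expressed as released radioactivity relative to radioactivity accumulated during loading.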

[24] = Cytotoxicity against human MRP5 knockdown Patu-02 cells assessed as increase of cell death at 3.3 uM after 48 hrs using propidium iodide staining by cytofluorometric analysis; format: functional
Method in brief: (§4)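 Patu-02 cells stably transfected with an MRP5 siRNA expression vector or empty vector (hygromycin B selected, single-cell cloned, RT-PCR screened) were exposed to 5-FU (3.3–100 M) for 48 h. Cell death was measured as PI uptake (2 g/ml, 5 min, 4°C, dark) by flow cytometry on 10,000 gated cells. Three assays were run in triplicate.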

[25] = Cytotoxicity against human MRP5 knockdown Patu-02 cells assessed as increase of cell death at 10 uM after 48 hrs using propidium iodide staining by cytofluorometric analysis; format: functional; method in brief: as §4
[26] = Cytotoxicity against human MRP5 knockdown Patu-02 cells assessed as increase of cell death at 33 uM after 48 hrs using propidium iodide staining by cytofluorometric analysis; format: functional; method in brief: as §4
[27] = Cytotoxicity against human MRP5 knockdown Patu-02 cells assessed as increase of cell death at 100 uM after 48 hrs using propidium iodide staining by cytofluorometric analysis; format: functional; method in brief: as §4
[28] = Cytotoxicity against human Patu-02 cells assessed as increase of cell death at 3.3 uM after 48 hrs using propidium iodide staining by cytofluorometric analysis; format: functional; method in brief: as §4
[29] = Cytotoxicity against human Patu-02 cells assessed as increase of cell death at 10 uM after 48 hrs using propidium iodide staining by cytofluorometric analysis; format: functional; method in brief: as §4
[30] = Cytotoxicity against human Patu-02 cells assessed as increase of cell death at 33 uM after 48 hrs using propidium iodide staining by cytofluorometric analysis; format: functional; method in brief: as §4
[31] = Cytotoxicity against human Patu-02 cells assessed as increase of cell death at 100 uM after 48 hrs using propidium iodide staining by cytofluorometric analysis; format: functional; method in brief: as §4
[32] = test system: MRP4; assay: Induction of MRP4 expression in human Patu-T cells after 6 months by RT-PCR analysis relative to control; format: cell-based, PaTu 8988t; details: read-out: FC; method in brief: as §2
[33] = test system: MRP5; assay: Induction of MRP5 expression in human Patu-T cells after 6 months by RT-PCR analysis relative to control; format: cell-based, PaTu 8988t; details: read-out: FC; method in brief: as §2

## Sc1ncnc2nc[nH]c12 [MERCAPTOPURINE ANHYDROUS]
[1]
  IC50: 2630 nM
[2]
  IC50: 6120 nM
[3]
  IC50: 4090 nM
[4]
  IC50: 11100 nM
[5]
  IC50: 2450 nM
[6]
  IC50: 6390 nM
[7]
  IC50: 9690 nM
[8]
  IC50: 4060 nM

## O=c1[nH]cc(F)c(=O)[nH]1 [FLUOROURACIL]
[9]
  IC50: 33200 nM
[10]
  Activity: inactive
[11]
  Activity: Not Active
[12]
  fold induction: 4.3
[13]
  Activity: 26.4%
[14]
  Activity: 45.4%
[15]
  Activity: 54.6%
[16]
  Activity: 53%
[17]
  Activity: 16.4%
[18]
  Activity: 31.2%
[19]
  Activity: 39.1%
[20]
  Activity: 44.9%
[21]
  Activity: inactive
[22]
  Activity: 59.2%
[23]
  fold change (FC): 2.1
[24]
  Activity: 36%
[25]
  Activity: 53%
[26]
  Activity: 80%
[27]
  Activity: 94%
[28]
  Activity: 10%
[29]
  Activity: 27%
[30]
  Activity: 63%
[31]
  Activity: 66%
[1]
  IC50: 330 nM
[2]
  IC50: 2050 nM
[3]
  IC50: 2080 nM
[4]
  IC50: 2930 nM
[5]
  IC50: 2970 nM
[6]
  IC50: 3940 nM
[7]
  IC50: 3950 nM
[8]
  IC50: 4380 nM
[32]
  fold induction at 4383 h: 2.5
[33]
  fold induction at 4383 h: 2.4

## Nc1nc2[nH]cnc2c(=S)[nH]1 [THIOGUANINE]
[1]
  IC50: 1280 nM
[2]
  IC50: 2090 nM
[3]
  IC50: 3430 nM
[4]
  IC50: 2210 nM
[5]
  IC50: 2800 nM
[6]
  IC50: 8310 nM
[7]
  IC50: 2260 nM
[8]
  IC50: 4320 nM

## Nc1ccn([C@@H]2O[C@H](CO)[C@@H](O)C2(F)F)c(=O)n1 [GEMCITABINE]
[1]
  IC50: 1.5 nM
[2]
  IC50: 0.36 nM
[3]
  IC50: 2.8 nM
[4]
  IC50: 3.2 nM
[5]
  IC50: 4 nM
[6]
  IC50: 1 nM
[7]
  IC50: 3.4 nM
[8]
  IC50: 3.4 nM

— ChEMBL document CHEMBL3525937, “Drug efflux transporter multidrug resistance-associated protein 5 affects sensitivity of pancreatic cancer cell lines to the nucleoside anticancer drug 5-fluorouracil” (Drug Metab Dispos, 2011)
